# Laboratory results reported in ChEMBL document CHEMBL1671628, “Cell density and cell aging as factors modulating antifungal resistance of Candida albicans biofilms” (2008).
# How the values were obtained:
# Format in all cases: functional
# Candida albicans [1] = assay: Antifungal activity against 10^7 cells/ml Candida albicans ATCC 90028 planktonic cells by XTT reduction assay
# Outline: (§1)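 High-density planktonic suspensions (10^7 or 10^8 cells/ml) added to serially double-diluted drugs as in the NCCLS setup, run in parallel in RPMI 1640 + 2% glucose and YNB + 100 mM glucose. Viability read by XTT (1 mg/ml) with menadione (0.4 mM stock, 5:1), 3 h dark at 37°C, A490 minus blank wells. MIC50 = lowest concentration giving 50% reduction versus drug-free control.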
# Candida albicans [2] = assay: Antifungal activity against 10^7 cells/ml wild-type Candida albicans BF-1 planktonic cells by XTT reduction assay; outline: as §1
# Candida albicans [3] = assay: Antifungal activity against 10^8 cells/ml Candida albicans ATCC 90028 planktonic cells by XTT reduction assay; outline: as §1
# Candida albicans [4] = assay: Antifungal activity against 10^8 cells/ml wild-type Candida albicans BF-1 planktonic cells by XTT reduction assay
# Outline: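 Planktonic suspensions at 1 × 10^8 cells/ml added to twofold serial drug dilutions in 96-well plates (NCCLS format). Run in parallel in RPMI 1640 + 2% glucose and YNB + 100 mM glucose. Readout by XTT reduction: XTT–menadione in PBS, 3 h at 37°C in the dark, A490 minus blank. MIC50 is 50% reduction vs drug-free control.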
# Candida albicans [5] = assay: Antifungal activity against 24 hrs cultures of 10^7 cells/ml Candida albicans ATCC 90028 biofilms by XTT reduction assay
# Outline: (§2)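 Washed late-exponential cells at 1 × 10^7 cells/ml in YNB + 100 mM glucose were adhered 1.5 h at 37°C with shaking at 75 rpm, washed, then grown 24 or 48 h at 37°C, 75 rpm. Biofilms were washed and exposed 24 or 48 h at 37°C to twofold dilutions in RPMI + 2% glucose. Read by XTT at A490. MIC50 is 50% reduction vs drug-free control. Three experiments, four replicates.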
# Candida albicans [6] = assay: Antifungal activity against 24 hrs cultures of 10^7 cells/ml wild-type Candida albicans BF-1 biofilms by XTT reduction assay; outline: as §2
# Candida albicans [7] = assay: Antifungal activity against 48 hrs cultures of 10^7 cells/ml Candida albicans ATCC 90028 biofilms by XTT reduction assay; outline: as §2
# Candida albicans [8] = assay: Antifungal activity against 48 hrs cultures of 10^7 cells/ml wild-type Candida albicans BF-1 biofilms by XTT reduction assay; outline: as §2
# Candida albicans [9] = assay: Antifungal activity against 24 hrs cultures of 10^7 cells/ml Candida albicans ATCC 90028 planktonic cells by XTT reduction method
# Outline: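 Standard 1 × 10^7 cells/ml suspension in YNB + 100 mM glucose propagated planktonically 24 h alongside age-matched biofilms, then exposed to twofold drug dilutions. Metabolic activity read by XTT–menadione reduction, 3 h dark, 37°C, A490 background-subtracted. MIC50 is the 50% reduction point versus drug-free control.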
# Candida albicans [10] = assay: Antifungal activity against 24 hrs cultures of 10^7 cells/ml Candida albicans BF-1 planktonic cells by XTT reduction method
# Outline: (§3)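 Age-matched planktonic cultures were grown from the same 1 × 10^7 cells/ml YNB + 100 mM glucose suspension under the biofilm conditions for 24 or 48 h. They were tested against twofold drug dilutions by XTT reduction (3 h at 37°C in the dark, A490 minus blank). MIC50 is 50% reduction vs drug-free control.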
# Candida albicans [11] = assay: Antifungal activity against 48 hrs cultures of 10^7 cells/ml Candida albicans ATCC 90028 planktonic cells by XTT reduction method; outline: as §3
# Candida albicans [12] = assay: Antifungal activity against 48 hrs cultures of 10^7 cells/ml Candida albicans BF-1 planktonic cells by XTT reduction method; outline: as §3
# Candida albicans [13] = assay: Antifungal activity against 24 hrs cultures of 10^7 cells/ml Candida albicans ATCC 90028 biofilms by XTT reduction method; outline: as §2
# Candida albicans [14] = assay: Antifungal activity against 24 hrs cultures of 10^7 cells/ml Candida albicans BF-1 biofilms by XTT reduction method; outline: as §2
# Candida albicans [15] = assay: Antifungal activity against 48 hrs cultures of 10^7 cells/ml Candida albicans ATCC 90028 biofilms by XTT reduction method; outline: as §2
# Candida albicans [16] = assay: Antifungal activity against 48 hrs cultures of 10^7 cells/ml Candida albicans BF-1 biofilms by XTT reduction method; outline: as §2
# Candida albicans [17] = assay: Antifungal activity against 24 hrs cultures of 10^7 cells/ml biofilm-derived Candida albicans ATCC 90028 planktonic cells hrs by XTT reduction method
# Outline: (§4)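 Biofilms grown from 1 × 10^7 cells/ml (YNB + 100 mM glucose, 1.5 h adherence, 37°C, 75 rpm) for 24 or 48 h, washed, scraped and moved to wells of serially double-diluted drugs. Incubated with drug 24 or 48 h, then XTT–menadione read at 490 nm. MIC50 = 50% reduction versus drug-free control.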
# Candida albicans [18] = assay: Antifungal activity against 24 hrs cultures of 10^7 cells/ml biofilm-derived Candida albicans BF-1 planktonic cells hrs by XTT reduction method
# Outline: (§5)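 Biofilms grown 24 or 48 h from 1 × 10^7 cells/ml were washed, scraped and transferred into plates of twofold serially diluted drugs. They were incubated 24 or 48 h. MIC was read by XTT reduction (3 h at 37°C in the dark, A490 minus blank) as 50% reduction vs drug-free control.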
# Candida albicans [19] = assay: Antifungal activity against 48 hrs cultures of 10^7 cells/ml biofilm-derived Candida albicans ATCC 90028 planktonic cells hrs by XTT reduction method; outline: as §5
# Candida albicans [20] = assay: Antifungal activity against 48 hrs cultures of 10^7 cells/ml biofilm-derived Candida albicans BF-1 planktonic cells hrs by XTT reduction method; outline: as §4
# Candida albicans [21] = assay: Ratio of MIC for 10^8 cells/ml wild-type Candida albicans BF-1 to MIC for 10^7 cells/ml wild-type Candida albicans BF-1 grown as planktonic cells; outline: as §1
# Candida albicans [22] = assay: Antifungal activity against 10^3 cells/ml Candida albicans ATCC 90028 by NCCLS method
# Outline: (§6)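 Planktonic broth microdilution per NCCLS (CLSI): inoculum from 24-h SDA cultures adjusted to 0.5 McFarland at 520 nm, diluted in RPMI 1640 to about 0.5 × 10^3 to 2.5 × 10^3 cells/ml. Cells exposed to twofold drug dilutions, incubated 35°C for 48 h, then MIC read. Three separate occasions.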
# Candida albicans [23] = assay: Antifungal activity against 10^3 cells/ml wild-type Candida albicans BF-1 by NCCLS method; outline: as §6
# Candida albicans [24] = assay: Antifungal activity against 10^5 cells/ml Candida albicans ATCC 90028 by EUCAST method
# Outline: (§7)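 EUCAST AFST planktonic broth microdilution: RPMI 1640 plus 2% glucose, inoculum 0.5 × 10^5 to 2.5 × 10^5 cells/ml, twofold drug dilutions. Performed on three different occasions.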
# Candida albicans [25] = assay: Antifungal activity against 10^5 cells/ml wild-type Candida albicans BF-1 by EUCAST method; outline: as §7
sequence,measurement,setting,value
NYSTATIN,MIC,Candida albicans [1],2 mg/L
same,MIC,Candida albicans [2],2 mg/L
same,MIC,Candida albicans [3],8 mg/L
same,MIC,Candida albicans [4],16 mg/L
same,MIC,Candida albicans [5],16 mg/L
same,MIC,Candida albicans [6],32 mg/L
same,MIC,Candida albicans [7],16 mg/L
same,MIC,Candida albicans [8],32 mg/L
same,MIC,Candida albicans [9],2 mg/L
same,MIC,Candida albicans [10],4 mg/L
same,MIC,Candida albicans [11],8 mg/L
same,MIC,Candida albicans [12],16 mg/L
same,MIC,Candida albicans [13],16 mg/L
same,MIC,Candida albicans [14],32 mg/L
same,MIC,Candida albicans [15],16 mg/L
same,MIC,Candida albicans [16],32 mg/L
same,MIC,Candida albicans [17],2 mg/L
same,MIC,Candida albicans [18],4 mg/L
same,MIC,Candida albicans [19],8 mg/L
same,MIC,Candida albicans [20],16 mg/L
same,Ratio,Candida albicans [21],8
same,MIC,Candida albicans [22],1 mg/L
same,MIC,Candida albicans [23],2 mg/L
same,MIC,Candida albicans [24],1 mg/L
same,MIC,Candida albicans [25],2 mg/L
